Values after ≈ are worked out from the molar mass of the structure shown.
What was measured:
Aeromonas hydrophila = assay: Antibacterial activity against Aeromonas hydrophila QDIO-1 by microplate assay; assay type: functional
[1] = test system: Colletotrichum gloeosporioides; assay: Antifungal activity against Colletotrichum gloeosporioides QDAU-2 by microplate assay; assay type: functional
Outline: (§1)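 Phytopathogenic fungal strains came from a research group at Qingdao Agricultural University and are kept at the Key Laboratory of Experimental Marine Biology, Institute of Oceanology, CAS. Tested by microplate assay with amphotericin B as the positive control.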

Vibrio anguillarum = assay: Antibacterial activity against Vibrio anguillarum QDIO-6 by microplate assay; assay type: functional
Vibrio harveyi = assay: Antibacterial activity against Vibrio harveyi QDIO-7 by microplate assay; assay type: functional
Pseudomonas aeruginosa = assay: Antibacterial activity against Pseudomonas aeruginosa QDIO-4 by microplate assay; assay type: functional
Gaeumannomyces graminis = assay: Antifungal activity against Gaeumannomyces graminis QDAU-3 by microplate assay; assay type: functional; outline: as §1
Staphylococcus aureus = assay: Antibacterial activity against Staphylococcus aureus EMBLC-2 by microplate assay; assay type: functional
Escherichia coli = assay: Antibacterial activity against Escherichia coli EMBLC-1 by microplate assay; assay type: functional
Vibrio alginolyticus = assay: Antibacterial activity against Vibrio alginolyticus QDIO-5 by microplate assay; assay type: functional
Edwardsiella tarda = assay: Antibacterial activity against Edwardsiella tarda QDIO-2 by microplate assay; assay type: functional
Vibrio parahaemolyticus = assay: Antibacterial activity against Vibrio parahaemolyticus QDIO-8 by microplate assay; assay type: functional
Micrococcus luteus = assay: Antibacterial activity against Micrococcus luteus QDIO-3 by microplate assay; assay type: functional
[2] = Toxicity in brine shrimp; assay type: organism-based; details: artemia salina, in vivo; read-out: LD50 (the source's name)
Alternaria brassicae = assay: Antifungal activity against Alternaria brassicae QDAU-1 by microplate assay; assay type: functional; outline: as §1

Compound | MIC (Aeromonas hydrophila) | MIC [1] | MIC (Vibrio anguillarum) | MIC (Vibrio harveyi) | MIC (Pseudomonas aeruginosa) | MIC (Gaeumannomyces graminis) | MIC (Staphylococcus aureus) | MIC (Escherichia coli) | MIC (Vibrio alginolyticus) | MIC (Edwardsiella tarda) | MIC (Vibrio parahaemolyticus) | MIC (Micrococcus luteus) | LC50 [2] | MIC (Alternaria brassicae)
Cc1cc(O)cc(Oc2cc(C)cc(OCc3ccc([C@@](C)(O)CCCC(C)C)c(O)c3)c2)c1 | > 32 µg/mL | > 32 µg/mL | > 32 µg/mL | > 32 µg/mL | 32 µg/mL (≈ 68.9 µM) | 32 µg/mL (≈ 68.9 µM) | > 32 µg/mL | > 32 µg/mL | 2 µg/mL (≈ 4.3 µM) | > 32 µg/mL | > 32 µg/mL | 1 µg/mL (≈ 2.15 µM) | > 10 µg/mL | 0.5 µg/mL (≈ 1.08 µM)
Cc1ccc([C@@]2(C)CCC(=O)O2)c(O)c1 | > 32 µg/mL | 32 µg/mL (≈ 155 µM) | > 32 µg/mL | 4 µg/mL (≈ 19.4 µM) | > 32 µg/mL | 32 µg/mL (≈ 155 µM) | 32 µg/mL (≈ 155 µM) | 32 µg/mL (≈ 155 µM) | > 32 µg/mL | > 32 µg/mL | > 32 µg/mL | > 32 µg/mL | > 10 µg/mL | > 32 µg/mL
C[C@@H]1[C@H](O)[C@@H](C)/C=C/C=C/C=C/C=C/C=C/C=C/C=C/[C@H](O[C@@H]2O[C@H](C)[C@@H](O)[C@H](N)[C@@H]2O)C[C@@H]2O[C@](O)(C[C@@H](O)C[C@@H](O)[C@H](O)CC[C@@H](O)C[C@@H](O)CC(=O)O[C@H]1C)C[C@H](O)[C@H]2C(=O)O [AMPHOTERICIN B] |  | 32 µg/mL (≈ 34.6 µM) |  |  |  | 64 µg/mL (≈ 69.3 µM) |  |  |  |  |  |  |  | 32 µg/mL (≈ 34.6 µM)
C=C(CCCC(C)C)c1ccc(C(=O)O)cc1O | > 32 µg/mL | > 32 µg/mL | > 32 µg/mL | 4 µg/mL (≈ 16.1 µM) | > 32 µg/mL | 0.5 µg/mL (≈ 2.01 µM) | 32 µg/mL (≈ 129 µM) | > 32 µg/mL | > 32 µg/mL | > 32 µg/mL | 32 µg/mL (≈ 129 µM) | > 32 µg/mL | > 10 µg/mL | > 32 µg/mL
C/C(=C\CCC(C)C)c1ccc(Cc2c(C)cc(Oc3cc(C)cc(O)c3)cc2O)cc1O | > 32 µg/mL | 32 µg/mL (≈ 71.7 µM) | 32 µg/mL (≈ 71.7 µM) | > 32 µg/mL | 4 µg/mL (≈ 8.96 µM) | 32 µg/mL (≈ 71.7 µM) | > 32 µg/mL | 32 µg/mL (≈ 71.7 µM) | 8 µg/mL (≈ 17.9 µM) | > 32 µg/mL | 32 µg/mL (≈ 71.7 µM) | 8 µg/mL (≈ 17.9 µM) | > 10 µg/mL | 32 µg/mL (≈ 71.7 µM)
O=C(N[C@H](CO)[C@H](O)c1ccc([N+](=O)[O-])cc1)C(Cl)Cl [CHLORAMPHENICOL] | 4 µg/mL (≈ 12.4 µM) |  | 0.5 µg/mL (≈ 1.55 µM) | 4 µg/mL (≈ 12.4 µM) | 8 µg/mL (≈ 24.8 µM) |  | 0.5 µg/mL (≈ 1.55 µM) | 4 µg/mL (≈ 12.4 µM) | 0.5 µg/mL (≈ 1.55 µM) | 8 µg/mL (≈ 24.8 µM) | 0.5 µg/mL (≈ 1.55 µM) | 8 µg/mL (≈ 24.8 µM) |  | 
CC(C)CCC[C@](C)(O)c1ccc(C(=O)O)cc1O | > 32 µg/mL | 32 µg/mL (≈ 120 µM) | 32 µg/mL (≈ 120 µM) | 4 µg/mL (≈ 15 µM) | > 32 µg/mL | 0.5 µg/mL (≈ 1.88 µM) | 32 µg/mL (≈ 120 µM) | > 32 µg/mL | > 32 µg/mL | 32 µg/mL (≈ 120 µM) | 4 µg/mL (≈ 15 µM) | > 32 µg/mL | > 10 µg/mL | > 32 µg/mL
CC(C)(O)CCC[C@](C)(O)c1ccc(C(=O)O)cc1O | 32 µg/mL (≈ 113 µM) | > 32 µg/mL | 32 µg/mL (≈ 113 µM) | > 32 µg/mL | > 32 µg/mL | > 32 µg/mL | > 32 µg/mL | 32 µg/mL (≈ 113 µM) | > 32 µg/mL | > 32 µg/mL | 32 µg/mL (≈ 113 µM) | > 32 µg/mL | > 10 µg/mL | > 32 µg/mL
C=C(C)CCC[C@](C)(O)c1ccc(C(=O)O)cc1O [11-DEHYDROSYDONIC ACID] | > 32 µg/mL | 32 µg/mL (≈ 121 µM) | > 32 µg/mL | 4 µg/mL (≈ 15.1 µM) | > 32 µg/mL | > 32 µg/mL | 32 µg/mL (≈ 121 µM) | > 32 µg/mL | > 32 µg/mL | > 32 µg/mL | 32 µg/mL (≈ 121 µM) | 32 µg/mL (≈ 121 µM) | > 10 µg/mL | > 32 µg/mL
CC(C)C(O)CC[C@](C)(O)c1ccc(C(=O)O)cc1O (some centres undefined) | 32 µg/mL (≈ 113 µM) | > 32 µg/mL | > 32 µg/mL | 8 µg/mL (≈ 28.3 µM) | > 32 µg/mL | > 32 µg/mL | 32 µg/mL (≈ 113 µM) | > 32 µg/mL | > 32 µg/mL | > 32 µg/mL | 32 µg/mL (≈ 113 µM) | > 32 µg/mL | > 10 µg/mL | > 32 µg/mL
CC(C)CCC[C@](C)(O)c1ccc(COC(=O)c2ccc([C@@](C)(O)CCCC(C)C)c(O)c2)cc1O | > 32 µg/mL | > 32 µg/mL | > 32 µg/mL | > 32 µg/mL | > 32 µg/mL | > 32 µg/mL | > 32 µg/mL | > 32 µg/mL | > 32 µg/mL | 8 µg/mL (≈ 16 µM) | 32 µg/mL (≈ 63.9 µM) | > 32 µg/mL | > 10 µg/mL | 32 µg/mL (≈ 63.9 µM)

From ChEMBL document CHEMBL3576803, “Antimicrobial Phenolic Bisabolanes and Related Derivatives from Penicillium aculeatum SD-321, a Deep Sea Sediment-Derived Fungus” (J Nat Prod, 2015)
